FLuc inh counter: Photinus pyralis luciferase inhibition counter-screen. ATPLite firefly luciferase biochemical luminescence, 10 min. P08659. actives 1.5% (n = 200,000). inhibition, % at 10 µM;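 active means inhibition above about 50% when tested at 10 µM, limit read from the data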
FLuc act counter: firefly luciferase counter-screen for stimulation assays. P08659. ATPlite luciferase biochemical, luminescence, 10 min; 0 = ATP-free wells, 1 = DMSO control. activation factor at 10 µM. 200,000 tested, under 10 active;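 active means luciferase activation factor, scaled between plate controls, of at least 2 with compound at 10 µM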
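test system = cell-free luciferase reagent | medium = PBS as buffer for the ATP substrate | dosing = test compounds dosed from 2 mM stocks in 100% DMSO | incubation = 10 min at ambient temperature | detection = luminescence measurement of luciferase light output | benchmarks = low control with PBS replacing ATP, high control enzyme plus ATP without compound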
PPC-1+TRAIL kill: compounds killing PPC-1 cancer cells with TRAIL present (potentiator screen, no TRAIL-free arm). PPC-1 cells + TRAIL, ATPLite viability luminescence. cell killing (% activity), % at 4 µM or 5 µM. actives 0.41% (n = 220,000). AID 1443;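 active means cell killing above 50% in the first pass at 4 µM, then a duplicate retest at 5 µM averaging 50% or more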;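 further: plate controls were cells with TRAIL plus DMSO for no effect and medium-only wells lacking cells for full effect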
Wee1 degr inh: human Wee1 degradation inhibition, primary screen; P30291; actives 1.2% (n = 220,000); HeLa Luc-Wee1K328M stability, luciferase luminescence; 100% = proteasome inhibitor MG132 effect; reporter increase, % at 5 µM;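 active means activation above the mean of all tested compounds plus 3 SD, set per screening run, cut at about 8.8% in these data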;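 further: cells exposed to compound for 20 h before luminescence read; 0% = DMSO alone and 100% = MG132 at 30 µM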
PKD1 inh: inhibitors of human PKD1 kinase; Q15139; PKD1 kinase fluorescence polarization assay; inhibition, % (concentration not given with the values); actives 0.056% (n = 200,000); in the data active means inhibition above about 50%
Target sequence (Q15139 whole entry, looked up): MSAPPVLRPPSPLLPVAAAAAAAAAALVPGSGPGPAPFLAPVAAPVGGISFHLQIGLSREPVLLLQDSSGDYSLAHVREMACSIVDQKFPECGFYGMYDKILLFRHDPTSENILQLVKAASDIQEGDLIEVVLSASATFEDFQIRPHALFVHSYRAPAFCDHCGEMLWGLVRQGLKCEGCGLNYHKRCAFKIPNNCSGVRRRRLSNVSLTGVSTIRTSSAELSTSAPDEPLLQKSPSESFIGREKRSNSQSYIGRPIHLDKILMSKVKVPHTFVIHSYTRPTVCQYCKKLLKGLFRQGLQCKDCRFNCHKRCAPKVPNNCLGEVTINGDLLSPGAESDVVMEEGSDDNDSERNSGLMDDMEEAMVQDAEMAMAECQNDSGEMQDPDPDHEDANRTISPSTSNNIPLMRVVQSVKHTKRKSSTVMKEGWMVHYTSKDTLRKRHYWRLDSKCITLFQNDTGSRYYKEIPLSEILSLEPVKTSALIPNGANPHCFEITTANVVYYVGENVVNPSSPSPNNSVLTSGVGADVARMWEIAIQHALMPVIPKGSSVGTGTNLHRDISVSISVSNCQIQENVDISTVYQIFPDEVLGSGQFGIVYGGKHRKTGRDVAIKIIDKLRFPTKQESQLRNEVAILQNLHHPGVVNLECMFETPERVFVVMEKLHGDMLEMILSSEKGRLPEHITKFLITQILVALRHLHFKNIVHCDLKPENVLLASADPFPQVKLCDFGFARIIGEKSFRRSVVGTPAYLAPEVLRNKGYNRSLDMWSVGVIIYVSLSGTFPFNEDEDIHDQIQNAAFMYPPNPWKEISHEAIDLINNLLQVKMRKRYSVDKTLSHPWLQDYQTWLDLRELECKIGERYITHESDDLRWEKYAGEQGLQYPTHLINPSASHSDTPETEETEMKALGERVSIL
TRAIL sens C8: caspase-8 TRAIL sensitization. AID 624354. inhibition (viability loss, TRAIL sensitization), % at 10 µM. actives 1% (n = 360,000). NB7+C8 cells + TRAIL, ATPlite viability luminescence;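 active means compounds causing at least 50% loss of cell viability in the single-dose screen, relative to plate controls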
Wee1 stab conf: human Wee1 degradation inhibition, confirmation | actives 4% (n = 1,100) | shares compounds with Wee1 degr inh | HeLa Luc-Wee1K328M degradation, luminescence; vehicle 0%, proteasome-blocked wells 100% | activation, % at 5 µM; in the data active means activation above about 8.9%
Active calls of the source: *. Shown are actives, neighbours in structure and some others; about 2.2% of the full set was active somewhere.

How did CSC(=NS(=O)(=O)c1ccc(N)cc1)NS(=O)(=O)c1cccs1 do in these assays?
TRAIL sens C8: -7.9

How did CCC(=C(c1ccc(OC)cc1)c1ccc(OC)cc1)c1cn(CC(O)CN2CCN(C)CC2)c2ccccc12 (stereo not given) do in these assays?
FLuc inh counter: -2.4; FLuc act counter: 1; PPC-1+TRAIL kill: 7.0; Wee1 degr inh: 0.8; PKD1 inh: 22.1; TRAIL sens C8: -2.0

How did O=C(Nc1ccc(F)cc1)C(Cc1ccccc1)n1cccc1 (stereo not given) do in these assays?
PPC-1+TRAIL kill: 8.5; Wee1 degr inh: 12.3*; TRAIL sens C8: -1.3; Wee1 stab conf: -0.3

Results for CC1CCC(NC(=O)COC(=O)CSc2ccc(C(N)=O)cc2[N+](=O)[O-])CC1 (stereo not given) ?
TRAIL sens C8: 12.4

How did COC(CNC(=O)c1ccc2nc(-c3cccs3)c(-c3cccs3)nc2c1)OC do in these assays?
FLuc inh counter: 1.7; FLuc act counter: 1; PPC-1+TRAIL kill: 18.7; Wee1 degr inh: 11.7*; PKD1 inh: 0.7; TRAIL sens C8: 4.3; Wee1 stab conf: 5.1

How did O=C1COc2ccccc2CN1 do in these assays?
FLuc inh counter: -3.0; FLuc act counter: 1; PPC-1+TRAIL kill: 22.4; Wee1 degr inh: 2.0; PKD1 inh: -4.8; TRAIL sens C8: 7.3

Results for CN=c1scc(C)n1/N=C/c1cc(Br)c(O)c(OC)c1 ?
FLuc inh counter: 2.3; FLuc act counter: 1; PPC-1+TRAIL kill: 5.8; Wee1 degr inh: -0.3; PKD1 inh: -3.2; TRAIL sens C8: -4.3

Results for COc1ccc(-c2noc(-c3ccccc3F)n2)cc1 ?
FLuc inh counter: 41.7; FLuc act counter: 0.6; PPC-1+TRAIL kill: -7.4; Wee1 degr inh: 7.2; PKD1 inh: -0.7; TRAIL sens C8: 33.5

What do the screens show for `Cc1scc(C(=O)N/N=C/c2ccc([N+](=O)[O-])o2)c1C`?
TRAIL sens C8: 26.5

What do the screens show for `O=C(Nc1cccs1)Nc1ccc(Br)cc1F`?
FLuc inh counter: 17.7; FLuc act counter: 0.8; PPC-1+TRAIL kill: 21.3; Wee1 degr inh: 13.8*; PKD1 inh: -16.5; TRAIL sens C8: 6.3; Wee1 stab conf: -1.8

What do the screens show for `NC(=O)C1=C[C@H](c2ccc(Br)cc2)C[C@H](OCc2ccc(CO)cc2)O1`?
FLuc inh counter: -2.9; FLuc act counter: 1; PPC-1+TRAIL kill: -5.0; Wee1 degr inh: 11.4*; PKD1 inh: -3.1; TRAIL sens C8: -2.2; Wee1 stab conf: 0.2

Results for C=CCn1c(SCC(=O)Nc2ccc(OC)cc2)nnc1-c1cnccn1 ?
TRAIL sens C8: -9.1

How did CCOc1ccc(/C=N/NC(=O)Cc2cccs2)cc1 do in these assays?
PPC-1+TRAIL kill: -16.5; Wee1 degr inh: 13.6*; TRAIL sens C8: -4.6; Wee1 stab conf: 0.4

Results for Clc1cccc(-c2cc3nc4c(c(N5CCNCC5)n3n2)CCCC4)c1 ?
FLuc inh counter: 4.2; FLuc act counter: 1; PPC-1+TRAIL kill: 5.7; Wee1 degr inh: 12.2*; PKD1 inh: -4.7; Wee1 stab conf: -1.3

What do the screens show for `Cc1ccc(C(=O)NNC(=S)NC(=O)COc2ccccc2)cc1`?
FLuc inh counter: -4.0; FLuc act counter: 1; PPC-1+TRAIL kill: 4.2; Wee1 degr inh: 14.5*; PKD1 inh: -9.2; TRAIL sens C8: 26.0; Wee1 stab conf: 2.5

What do the screens show for `O=C(Nc1ccc2nc3ccccc3nc2c1)c1ccc(Br)cc1`?
FLuc inh counter: -4.5; FLuc act counter: 1; PPC-1+TRAIL kill: 10.6; Wee1 degr inh: -2.9; PKD1 inh: -3.6; TRAIL sens C8: -2.6

What do the screens show for `COC(=O)C(NS(=O)(=O)c1ccc(N2CCCC2=O)cc1)c1ccccc1` (stereo not given)?
TRAIL sens C8: -4.5

Results for CC(=O)Nc1ccc2nc(-c3cccs3)[nH]c2c1 ?
FLuc inh counter: 51.6*; FLuc act counter: 0.5; PPC-1+TRAIL kill: 25.4; Wee1 degr inh: 15.6*; PKD1 inh: -0.1; TRAIL sens C8: 24.2; Wee1 stab conf: -0.7

What do the screens show for `COc1ccc(/C(C)=N/NC(=O)c2ccccc2N)cc1`?
FLuc inh counter: 36.5; FLuc act counter: 0.6; PPC-1+TRAIL kill: 13.4; Wee1 degr inh: 6.6; PKD1 inh: -1.3; TRAIL sens C8: 2.9

How did Nc1nc2ccccc2n1C(=O)CCc1ccccc1 do in these assays?
FLuc inh counter: 17.3; FLuc act counter: 0.8; PPC-1+TRAIL kill: 24.1; Wee1 degr inh: 3.3; PKD1 inh: -4.7; TRAIL sens C8: 48.0

Results for CC(=O)Nc1ccc2nc(NC(=O)c3cccs3)sc2c1 ?
PPC-1+TRAIL kill: 26.4; Wee1 degr inh: 11.2*; TRAIL sens C8: 31.1; Wee1 stab conf: 0.7

What do the screens show for `CCOc1ccc(N2C(=O)CC(Sc3nnnn3-c3ccccc3)C2=O)cc1` (stereo not given)?
FLuc inh counter: -5.4; FLuc act counter: 1.1; PPC-1+TRAIL kill: 14.4; Wee1 degr inh: 13.5*; PKD1 inh: -4.7; TRAIL sens C8: 1.6; Wee1 stab conf: -0.9

What do the screens show for `O=C1N=C(N2CCCC2C(=O)O)S/C1=C\c1ccco1` (stereo not given)?
FLuc inh counter: -2.9; FLuc act counter: 1; PPC-1+TRAIL kill: 1.7; Wee1 degr inh: 12.9*; PKD1 inh: 9.4; TRAIL sens C8: -8.5; Wee1 stab conf: 2.6

What do the screens show for `C/C(=N\NC(=O)CCc1ccccc1)C1C(=O)c2ccccc2C1=O`?
FLuc inh counter: 30.0; FLuc act counter: 0.7; Wee1 degr inh: 12.9*; PKD1 inh: 6.0; TRAIL sens C8: 15.2; Wee1 stab conf: -1.1

How did CC(Oc1ccc(Br)cc1)C(=O)N(Cc1ccccc1)c1c(N)n(Cc2ccccc2)c(=O)[nH]c1=O (stereo not given) do in these assays?
TRAIL sens C8: 4.3

How did O=C(Nc1nc2c(s1)CCCC2)c1cc2n(n1)C(C(F)(F)F)CC(C1CC1)N2 (stereo not given) do in these assays?
FLuc inh counter: -4.6; FLuc act counter: 1; PPC-1+TRAIL kill: -12.8; Wee1 degr inh: 15.4*; PKD1 inh: -0.7; TRAIL sens C8: 18.0; Wee1 stab conf: 1.5

Results for C(=N\Nc1nc2ccccc2[nH]1)/c1ccc2c(c1)OCCO2 ?
PPC-1+TRAIL kill: 34.6; Wee1 degr inh: 11.4*; TRAIL sens C8: 31.7; Wee1 stab conf: -0.2

How did Cc1ccc(C2CCN(C(=O)Nc3ccccc3)C2)cc1 (stereo not given) do in these assays?
FLuc inh counter: 33.6; FLuc act counter: 0.7; PPC-1+TRAIL kill: 21.1; Wee1 degr inh: 1.1; PKD1 inh: -2.7; TRAIL sens C8: 8.6

What do the screens show for `CCCNC(=O)C(Cc1ccc(C(F)(F)P(=O)(OCC)OCC)cc1)NC(=O)c1ccc(C#N)cc1` (stereo not given)?
TRAIL sens C8: -8.7

Results for O=S1(=O)N=C(Nc2ccc(N3CCOCC3)c(Cl)c2)c2ccccc21 ?
FLuc inh counter: 20.5; FLuc act counter: 0.8; PPC-1+TRAIL kill: 7.8; Wee1 degr inh: 11.0*; PKD1 inh: 5.4; TRAIL sens C8: 9.6; Wee1 stab conf: 5.8

High-throughput results from PubChem BioAssay.
